Consider two compounds from ChEMBL document CHEMBL1146686, “Phenolic thiazoles as novel orally-active neuroprotective agents” (Bioorg Med Chem Lett, 2004).

What is called IC50 is the midpoint of a concentration-inhibition curve. Higher therefore signals weaker potency in that assay.

The species named for the experiment is Rattus norvegicus. Nature of the experiment: Compound tested to inhibit (LPO) lipid peroxidation was determined in rat brain microsomes. Type of experiment: functional. In outline:
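Rat brain microsomes; lipid peroxidation induced by Fe2+. Antioxidant activity read as reduction of malondialdehyde formed from unsaturated fatty acid peroxidation.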

In turn, `Cc1cc(C(C)(C)C)c(O)c(C(C)(C)C)c1` [BUTYLATED HYDROXYTOLUENE] yielded an IC50 of 30 µM.
In turn, `CC1=NN(c2ccccc2)C(=O)C1` [EDARAVONE] registered an IC50 of 32 µM.
